M4 antag: human M4 muscarinic receptor antagonists, primary screen, CHO cells, Fluo-8 calcium fluorescence; inhibition, % at 3 µM; CHO-hM4 cells, ACh EC80; hit rate 0.73% among 360,000; Muscarinic acetylcholine receptor M4 (Homo sapiens), P08173; AID 624125, 2012;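 active = inhibition above its plate's cutoff, the mean inhibition of sample wells plus 3 SD, cut at about 27% in these data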
CHRM5 PAM: human M5 muscarinic receptor positive allosteric modulators, primary screen, CHO-K1 cells, Fluo-8 calcium fluorescence. CHO-K1 hM5, ACh EC20 PAM; 0% = ACh EC20, 100% = ACh EC100. activation, % at 3 µM. hit rate 0.3% among 360,000;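 active = activation above the run cutoff, the mean activation of all test compounds plus 3 SD, cut at about 18% in these data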
Target sequence (P08912 whole entry, looked up): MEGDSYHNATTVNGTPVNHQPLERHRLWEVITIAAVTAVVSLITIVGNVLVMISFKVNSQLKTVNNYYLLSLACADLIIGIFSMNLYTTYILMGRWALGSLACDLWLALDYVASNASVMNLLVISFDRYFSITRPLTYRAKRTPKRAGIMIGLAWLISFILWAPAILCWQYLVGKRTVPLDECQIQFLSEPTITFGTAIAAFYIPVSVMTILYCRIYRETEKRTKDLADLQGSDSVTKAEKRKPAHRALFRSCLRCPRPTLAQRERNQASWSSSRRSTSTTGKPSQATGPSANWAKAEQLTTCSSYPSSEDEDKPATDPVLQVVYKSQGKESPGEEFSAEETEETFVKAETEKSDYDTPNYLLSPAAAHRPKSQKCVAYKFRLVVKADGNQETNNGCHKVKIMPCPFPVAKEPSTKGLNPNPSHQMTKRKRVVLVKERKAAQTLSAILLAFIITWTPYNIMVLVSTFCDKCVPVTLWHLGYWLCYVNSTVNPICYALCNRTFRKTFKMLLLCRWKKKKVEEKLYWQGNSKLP
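Measured by: Fluo-8 calcium fluorescence; material: human M5 receptor in CHO-K1 cells; schedule: Post-acetylcholine fluorescence recording 140 s; benchmarks: low control EC20 acetylcholine (0%), high control EC100 acetylcholine (100%); read-out: Max/basal fluorescence ratio as % of EC20–EC100 ACh window; compound: single dose, 3 µM nominal final test concentration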
M4 ag: human M4 muscarinic receptor agonists, primary screen, CHO-K1 cells, Fluo-8 calcium fluorescence; activation, % at 3 µM; hit rate 0.14% among 360,000; CHO-K1 hM4/Gqi5; vehicle 0%, full acetylcholine response 100%; Muscarinic acetylcholine receptor M4 (Homo sapiens), P08173; AID 624127, 2012;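 active = activation above the run mean over all test wells plus 3 SD, cut at about 32% in these data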;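 also: peak over basal fluorescence ratio per well then scaled between controls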
CHRM4 PAM: human M4 muscarinic receptor positive allosteric modulators, primary screen, CHO-K1 cells, Fluo-8 calcium fluorescence; hit rate 0.4% among 360,000; CHO-K1 hM4/Gqi5, ACh EC20; 0% = ACh EC20, 100% = maximal ACh; Muscarinic acetylcholine receptor M4 (Homo sapiens), P08173; AID 624126, 2012; activation, % at 3 µM;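 active = activation above its plate's cutoff, the mean activation of sample wells plus 3 SD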
CHRM5 antagonist: human M5 muscarinic receptor antagonists, primary screen, CHO cells, Fluo-8 calcium fluorescence; CHO-hM5 cells, ACh EC80; inhibition, % at 3 µM; hit rate 0.59% among 360,000; AID 624040, 2012;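 active = inhibition above a per-plate cutoff, the mean of that plate's test compounds plus 3 SD, cut at about 27% in these data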
M5 ag: human M5 muscarinic receptor agonists, primary screen, CHO-K1 cells, Fluo-8 calcium fluorescence; hit rate 0.19% among 360,000; AID 624037, 2012; Muscarinic acetylcholine receptor M5 (Homo sapiens), P08912; activation, % at 3 µM; CHO-K1 hM5 cells; 0% DMSO wells, 100% maximal acetylcholine response;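 active = activation above the run's mean over test compounds plus 3 SD, cut at about 23% in these data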;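 also: signal is peak over basal fluorescence ratio across the kinetic read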
Of the large screens only hits and unclear results are named; the others gave an inactive call. Compounds with a hit are over-represented: about 1.9% of the library has one in this group of screens.

COc1cc(-c2n[nH]c(=S)n2/N=C/c2cccn2C)cc(OC)c1OC	M4 ag 51.4, M5 ag 50.2
Cc1cccc(NC(=O)CN2C(=O)C3CC=CCC3C2=O)c1C (stereo unspecified)	none
O=C(CSc1nc2ccccc2s1)N/N=C/c1cc([N+](=O)[O-])ccc1O	none
Cc1ccc(COc2coc(CN3CCN(C(=O)c4ccco4)CC3)cc2=O)cc1	none
CCN(C(=O)CN1CCN(S(=O)(=O)c2cc(Cl)ccc2Cl)CC1)c1c(N)n(Cc2ccccc2)c(=O)[nH]c1=O	none
O=c1cccc(-c2ccc3ccccc3c2)o1	none
COc1ccc(OC)c(-c2csc(NC(=O)Cc3ccccc3F)n2)c1	M4 antag 54.2
CN(C)/C(=N\S(=O)(=O)c1ccc(Br)cc1)c1ccccc1	none
COc1cc(C#Cc2c(-c3cncn3C)n(C)c3ccc(-c4ccc(CN5CCOCC5)cc4)cc23)cc(OC)c1	M4 antag 29.8
COc1ccc(C(C)NC(=O)c2ccncc2)cc1OC (stereo unspecified)	none
S=C1NNC2(CC3CC2C2CCCC32)NN1 (stereo unspecified)	none
CCCOc1ccc(Br)cc1/C=N/NC(=O)c1cc(OC)c(OC)c(OC)c1	CHRM4 PAM 28
S=C1NC[C@H](Cc2ccccc2)N1CCCCC1CCCCC1	none
COc1ccc(Cl)cc1NC(=O)CN(C)C(=O)c1ccc(-n2nc(C)cc2C)cc1	none
C(=C\c1ccccc1)/CN1CCN(C(c2cccc3ccccc23)c2nnnn2C2CCCC2)CC1 (stereo unspecified)	M4 antag 96, CHRM5 antagonist 99
COc1ccc(C2=NOC(Cn3nc(C(=O)NCc4ccccc4OC)cc3-c3ccccc3)C2)cc1 (stereo unspecified)	M4 antag 30.1
COc1cc(N2CCCC2)c(OC)cc1/C=C1/NC(=S)NC1=O	M5 ag 32.3
CCN(CC)CC#CC(OC)(c1ccccc1)c1ccccc1	M4 antag 57, CHRM5 antagonist 96
CC(c1nccs1)N(C)C(=O)c1ccc(OC2CCN(CCc3ccccc3)CC2)cc1 (stereo unspecified)	M4 antag 31, CHRM5 antagonist 36
N#CCCN(C(=O)CN1CCN(S(=O)(=O)c2ccc(Cl)s2)CC1)c1ccc(F)cc1	none
COCCNc1nc2cc(-c3ccc(C)cc3)sc2c(=O)n1C	none
O=C(CCc1ccccc1)NC(NC(=S)Nc1ccc(Br)cc1)C(Cl)(Cl)Cl (stereo unspecified)	none
O=C(N/N=C\c1ccc(Sc2ccccn2)o1)c1cccc(Br)c1	none
CCc1ncc(CN2CCC(C(=O)Nc3ccc(-n4nc(C)cc4C)cc3)CC2)cn1	none
Cc1cccc(CS(=O)(=O)c2ncc(Cl)c(C(=O)NCc3ccc4c(c3)OCO4)n2)c1	M4 antag 33
COCCNc1ncnc2c1cnn2-c1ccc(Cl)cc1	M4 antag 27.6
O=c1cc(-c2ccccc2)oc2cc(O)ccc12	none
COc1ccc(Cl)cc1NC(=O)C(OC)c1ccccc1 (stereo unspecified)	none
O=C(Nc1ccccc1C(=O)N/N=C/c1ccco1)c1ccc(F)cc1	CHRM4 PAM 36
COc1ccc(/C=C/C(=O)NC(=S)N2CCN(c3ccccn3)CC2)cc1OC	none
O=C(NNS(=O)(=O)c1ccc([N+](=O)[O-])cc1)C(=O)Nc1cccc(C(=O)O)c1	CHRM4 PAM 19
CCN(CC)CCOC(=O)C1(c2ccc([N+](=O)[O-])cc2)CCCC1	M4 antag 49, CHRM5 antagonist 84
O=C1C=C(c2c(O)ccc3ccccc23)c2ccccc2C1=O	M4 antag 47
CCc1c(O)nc(SCC(=O)Nc2ccc(OC)cc2)n(C2CCCCC2)c1=O	none
Cc1onc(-c2c(F)cccc2Cl)c1C(=O)Nc1ccc(S(=O)(=O)N2CCOCC2)cc1	none
Cc1ccc(SCc2[nH]nc3c2C2(CCSCC2)C(C#N)=C(N)O3)cc1	none
CCOc1ccc(NC(=O)COC(=O)Cn2cnc3ccccc32)cc1	none
COc1ccccc1CN1C[C@@H]2C[C@@H](c3ccc(Cl)cc3)N3CCC[C@@]23C1=O	none
COc1ccc(S(=O)(=O)NC2CC(C)(C)NC(C)(C)C2)cc1	none
C/C=C(\C)C(=O)OC1[C@H](OC(C)=O)C2(CO)C(CC1(C)C)C1=CCC3C4(C)CCC(O[C@@H]5O[C@H](C(=O)O)[C@@H](O[C@@H]6O[C@H](CO)[C@@H](O)[C@H](O)[C@H]6O)[C@H](O)[C@H]5O[C@H]5O[C@H](CO)[C@@H](O)[C@H](O)[C@H]5O)[C@](C)(CO)C4CCC3(C)[C@]1(C)C[C@H]2O (stereo partly specified)	M4 antag 91, M4 ag 133, CHRM5 antagonist 82, M5 ag 92
CC1=NNC(=O)/C1=C\c1cn(-c2ccccc2)nc1-c1cccs1	M4 antag 60, M5 ag 24
C[C@H](O)[C@@H]1C(=O)N2CCc3c([nH]c4ccccc34)[C@@H]2C[C@@H]1N(C)Cc1ccc2c(c1)OCO2	none
O=C(COC(=O)c1ccco1)NCCNC(=O)COC(=O)c1ccco1	CHRM4 PAM 19
Cc1nc(NC(=O)c2ccco2)sc1-c1csc(Nc2ccc(Cl)cc2Cl)n1	M5 ag 47
COCCN(C)Cc1nc(C(c2ccccc2)c2ccccc2)no1	none
O=C(COc1ccc(F)cc1F)NNC(=O)Nc1cccc([N+](=O)[O-])c1	none
O=C(c1ccccc1)c1ccc(C(=O)N2CCCC(C(F)(F)F)C2)cc1 (stereo unspecified)	none
CCN(CC)CCCCCCCCOC(=O)c1cc(OC)c(OC)c(OC)c1	M4 antag 29
COc1cccc(/C=N/NC(=O)C(=O)N2CCCCCC2)c1OC	none
CCOC(=O)/C=C/C(=O)Nc1ccc(Oc2ccccc2)cc1	CHRM5 antagonist 36
CC(C)n1cnc2c(N(C)c3ccccc3)nc(N(CCN(C)C)Cc3ccccc3)nc21	CHRM5 antagonist 34
COc1cc2ncnc(NCc3ccccc3)c2cc1OC	none
O=C(O)C(Cc1ccccc1N(CCO)CCO)N1C(=O)c2ccccc2C1=O (stereo unspecified)	none
CCc1ccc(OCCCCN(C)Cc2ccccc2)cc1	M4 antag 30
CN(C)CCCN1c2ccccc2CCc2ccc(Cl)cc21	M4 antag 72.2, CHRM5 antagonist 92.0
Cc1cc(F)ccc1-c1cc(C(=O)NC2CCCCC2)[nH]n1	none
CC(C)CNC(=S)NNC(=O)c1ccco1	CHRM4 PAM 38
CCS(=O)(=O)C1=NSC2=NC(=O)/C(=C\c3ccc(OC(=O)c4ccco4)cc3)C(=N)N21	none
CC(=O)c1ccc(N2CCN(c3ccccc3O)CC2)c([N+](=O)[O-])c1	CHRM5 antagonist 31
O=C(COC(=O)c1ccccc1Cc1ccccc1)NC1CCS(=O)(=O)C1 (stereo unspecified)	none
